Data set [1] has as its system HeLa S3. The experiment in a line: Reversal of nocodazole-induced mitotic arrest in human HeLa S3 cells expressing histone H2B-GFP assessed as DNA decondensation at 10 uM measured for 20 to 60 mins by immunofluorescence analysis. Conditions: time 20-60 min. Format: functional, cell-based. The procedure, abridged:
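HeLa S3 H2B-GFP cells were held in nocodazole (200 ng·ml⁻¹) with or without inhibitor. Mitotic exit was scored as DNA decondensation and nuclear envelope reassembly, imaged every 5 min (60X objective); 150 cells counted per population.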

Data set [2] addresses ALK tyrosine kinase receptor (Homo sapiens, UniProt Q9UM73). Kind of data set: Inhibition of ALK (unknown origin) assessed as residual enzyme activity at 10 uM by Ambit kinase binding assay relative to control.
Data set [3] addresses Insulin receptor (Homo sapiens, UniProt P06213). The experiment in a line: Inhibition of INSR (unknown origin) assessed as residual enzyme activity at 10 uM by Ambit kinase binding assay relative to control.
In data set [4] the target is Ribosomal protein S6 kinase alpha-1 (Homo sapiens) (UniProt Q15418). The experiment in a line: Inhibition of RPS6KA1 kinase domain 1 (unknown origin) assessed as residual enzyme activity at 10 uM by Ambit kinase binding assay relative to control.
Sequence of Ribosomal protein S6 kinase alpha-1 (Homo sapiens) (Q15418 whole entry, the tested form may be a part): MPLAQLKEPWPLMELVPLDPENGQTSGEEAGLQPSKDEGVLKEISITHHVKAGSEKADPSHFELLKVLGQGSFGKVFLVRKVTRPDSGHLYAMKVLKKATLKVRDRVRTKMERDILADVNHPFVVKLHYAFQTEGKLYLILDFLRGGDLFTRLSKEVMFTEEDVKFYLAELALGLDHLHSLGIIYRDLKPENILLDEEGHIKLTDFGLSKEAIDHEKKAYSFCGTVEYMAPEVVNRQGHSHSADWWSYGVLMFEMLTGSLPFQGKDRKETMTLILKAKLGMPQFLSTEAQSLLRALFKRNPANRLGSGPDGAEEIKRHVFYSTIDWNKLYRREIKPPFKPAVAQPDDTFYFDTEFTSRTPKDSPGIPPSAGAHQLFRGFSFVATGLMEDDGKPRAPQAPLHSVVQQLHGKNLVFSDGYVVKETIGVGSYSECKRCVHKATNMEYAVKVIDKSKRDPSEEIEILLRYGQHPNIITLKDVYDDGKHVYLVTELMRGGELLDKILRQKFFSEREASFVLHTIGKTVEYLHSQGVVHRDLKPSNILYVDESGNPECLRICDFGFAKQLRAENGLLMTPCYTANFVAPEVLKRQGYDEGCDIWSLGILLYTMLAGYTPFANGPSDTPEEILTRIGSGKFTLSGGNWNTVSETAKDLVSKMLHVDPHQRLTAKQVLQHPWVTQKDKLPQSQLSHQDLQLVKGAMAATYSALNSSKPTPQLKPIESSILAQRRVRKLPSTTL
For data set [5], the target named is Serine/threonine-protein kinase 33 (Homo sapiens, UniProt Q9BYT3). Kind of data set: Inhibition of STK33 (unknown origin) assessed as residual enzyme activity at 10 uM by Ambit kinase binding assay relative to control.
The subject of data set [6] is U2OS. The experiment in a line: Reversal of paclitaxel-induced mitotic arrest in human U2OS cells assessed as accumulation of 4N phosphorylated Histone H3-negative cells incubated for 16 hrs by flow cytometry. Format: functional, cell-based. As to conditions: dose 5-10 µM.
The test system of data set [7] is U2OS. Kind of data set: Reversal of paclitaxel-induced mitotic arrest in human U2OS cells assessed as Ser10 phosphorylated Histone H3-positive 4c population at 10 uM incubated for 16 hrs by flow cytometry (reference value: 25 %). Format: functional. On the technique in general: A flow cytometer gives signals particle by particle.
For data set [8], the system named is TERT-RPE1. Kind of data set: Induction of aneuploidy in human TERT-RPE1 cells assessed as average chromosome number at 10 uM treated for 24 hrs by karyo-typing analysis (reference value: 45.9 +/- 0.3). Format: functional. The gist of the method: (§1)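 Asynchronous cells were exposed to 10 μM compound for 24 h. Medium was then replaced with medium containing 100 ng/mL colcemid for 2 h to arrest cells in metaphase, after which cells were harvested and karyotyped.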

Data set [9] has as its system TERT-RPE1. The experiment in a line: Induction of aneuploidy in human TERT-RPE1 cells assessed as frequency of non-disjunction events per cell at 10 uM treated for 24 hrs by karyo-typing analysis (reference value: 0.1). It counts as functional. The procedure, abridged:
as §1

Data set [10] concerns the target Aurora kinase B (Homo sapiens) (UniProt Q96GD4). Kind of data set: Inhibition of Aurora B phosphorylation at Thr232 in human U2OS cells by Western blot analysis. It counts as cell-based. The gist of the method:
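Thymidine-released U2OS cells were treated with inhibitor or DMSO for 1 hr before mitotic entry, then with taxol (1 μM) plus MG132 (10 μM). Mitotic cells were collected by shake-off and immunoblotted for phospho-Aurora B (Thr232). Cyclin B served as the mitotic marker and the Mps1 mobility shift as autophosphorylation.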
(In western blotting, separated proteins are transferred to a membrane and probed.)

Data set [11] relates to HeLa S3. Kind of data set: Effect on thymidine-treated human HeLa S3 cell populations after one cell doubling at 10 uM incubated for 4 hrs followed by thymidine release by immunofluorescence imaging analysis. It counts as functional, cell-based.
Data set [12] deals with HCT-116. The experiment in a line: Cytotoxicity against human HCT-116 cells assessed as loss of cell viability at 5 to 10 uM incubated for 10 days by crystal violet staining based assay. It counts as functional. As to conditions: dose 5-10 µM, time 10.0 day. The gist of the method:
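Colony outgrowth: cells plated at 200 cells per 60-mm dish, exposed to compound or DMSO vehicle and stained with crystal violet after 10 days. HCT116 grown in McCoy's 5A; A549 and HeLa in DMEM; hTERT-RPE1 in DMEM/F-12. All media had 10% FBS and penicillin/streptomycin, 37°C, 5% CO2. Quantified from 3 independent experiments, mean + SD, Student's t test.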

In data set [13] the test system is U2OS. The experiment in a line: Antiproliferative activity against human U2OS cells at 10 uM incubated for 4 days by Syto60 staining based assay. It counts as functional, cell-based. Conditions: time 4.0 day. The procedure, abridged: (§2)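 Proliferation read by Syto60 nucleic acid stain fluorescence (excitation 635 nm, emission 695 nm) after treatment for up to 96 h. Each time point normalized to its DMSO control. Mean ± SD from 4 independent experiments. Cells kept at 37°C, 5% CO2 in 10% FBS-supplemented medium.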

Data set [14] concerns MCF-10A. The experiment in a line: Antiproliferative activity against human MCF-10A cells at 10 uM incubated for 4 days by Syto60 staining based assay. Format: toxicity, cell-based. As to conditions: 96 h, time 4 day. The gist of the method:
as §2

In data set [15] the test system is TERT-RPE1. Kind of data set: Antiproliferative activity against hTERT-RPE1 cells at 10 uM incubated for 4 days by Syto60 staining based assay. Format: toxicity, cell-based. Conditions: human, tert-rpe1, 96 h, time 4 day.
Data set [16] has as its system MCF-10A. Kind of data set: Antiproliferative activity against human MCF-10A cells assessed as loss of clonal survival upto 25 uM incubated for 10 days by crystal violet staining based assay. Conditions: 240 h, time 10 day. Format: toxicity, cell-based.
Data set [17] relates to HCT-116. Kind of data set: Induction of apoptosis in human HCT-116 cells assessed as increase in cleaved PARP level at 5 to 10 uM measured after 48 hrs by immunoblot analysis. Conditions: dose 5-10 µM. Format: functional, cell-based.
Data set [18] deals with Insulin receptor-related protein (Homo sapiens, UniProt P14616). The experiment in a line: Binding affinity to INSRR (unknown origin) assessed as dissociation constant by Ambit kinase binding assay.
Sequence of Insulin receptor-related protein (P14616 27-742 limits assumed): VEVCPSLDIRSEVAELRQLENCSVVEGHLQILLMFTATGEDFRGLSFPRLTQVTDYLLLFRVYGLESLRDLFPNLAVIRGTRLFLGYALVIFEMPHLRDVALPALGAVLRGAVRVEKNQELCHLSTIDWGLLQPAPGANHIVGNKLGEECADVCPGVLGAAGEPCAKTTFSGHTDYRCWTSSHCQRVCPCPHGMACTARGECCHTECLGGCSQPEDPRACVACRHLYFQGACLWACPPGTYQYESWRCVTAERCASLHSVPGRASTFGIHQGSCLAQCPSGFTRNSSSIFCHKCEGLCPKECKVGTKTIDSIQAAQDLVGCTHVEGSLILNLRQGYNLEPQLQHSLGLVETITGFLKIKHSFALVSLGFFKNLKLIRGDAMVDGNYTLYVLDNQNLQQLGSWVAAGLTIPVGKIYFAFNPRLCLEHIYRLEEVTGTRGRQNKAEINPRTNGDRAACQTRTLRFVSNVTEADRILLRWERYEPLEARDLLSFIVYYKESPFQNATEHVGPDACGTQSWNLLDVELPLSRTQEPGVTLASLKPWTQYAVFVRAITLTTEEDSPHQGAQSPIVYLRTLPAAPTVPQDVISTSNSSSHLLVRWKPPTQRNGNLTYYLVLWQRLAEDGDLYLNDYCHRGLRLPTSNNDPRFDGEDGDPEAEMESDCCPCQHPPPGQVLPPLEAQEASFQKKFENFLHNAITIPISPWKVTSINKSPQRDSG
Sequence of Insulin receptor-related protein (P14616 747-1297 limits assumed): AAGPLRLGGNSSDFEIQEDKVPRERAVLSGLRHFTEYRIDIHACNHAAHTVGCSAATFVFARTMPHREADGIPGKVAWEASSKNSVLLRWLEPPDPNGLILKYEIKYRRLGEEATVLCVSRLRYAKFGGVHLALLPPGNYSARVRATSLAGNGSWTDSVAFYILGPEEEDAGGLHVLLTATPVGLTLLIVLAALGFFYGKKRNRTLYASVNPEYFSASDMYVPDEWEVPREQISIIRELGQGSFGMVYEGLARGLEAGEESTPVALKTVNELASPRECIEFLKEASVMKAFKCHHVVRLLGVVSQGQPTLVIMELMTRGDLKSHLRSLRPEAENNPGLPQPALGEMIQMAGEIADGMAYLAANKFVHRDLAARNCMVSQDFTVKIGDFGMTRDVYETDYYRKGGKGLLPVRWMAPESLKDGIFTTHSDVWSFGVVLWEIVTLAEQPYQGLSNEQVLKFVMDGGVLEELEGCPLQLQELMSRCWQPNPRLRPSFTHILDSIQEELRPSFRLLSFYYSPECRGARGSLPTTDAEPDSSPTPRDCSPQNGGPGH
The target in data set [19] is Bone morphogenetic protein receptor type-2 (Homo sapiens) (UniProt Q13873). The experiment in a line: Inhibition of BMPR2 (unknown origin) assessed as residual enzyme activity at 10 uM by Ambit kinase binding assay relative to control.
The target in data set [20] is Death-associated protein kinase 3 (Homo sapiens) (UniProt O43293). The experiment in a line: Inhibition of DAPK3 (unknown origin) assessed as residual enzyme activity at 10 uM by Ambit kinase binding assay relative to control.
In data set [21] the target is Serine/threonine-protein kinase Nek1 (Homo sapiens) (UniProt Q96PY6). The experiment in a line: Inhibition of NEK1 (unknown origin) assessed as residual enzyme activity at 10 uM by Ambit kinase binding assay relative to control.
Sequence of Serine/threonine-protein kinase Nek1 (Homo sapiens) (Q96PY6 whole entry): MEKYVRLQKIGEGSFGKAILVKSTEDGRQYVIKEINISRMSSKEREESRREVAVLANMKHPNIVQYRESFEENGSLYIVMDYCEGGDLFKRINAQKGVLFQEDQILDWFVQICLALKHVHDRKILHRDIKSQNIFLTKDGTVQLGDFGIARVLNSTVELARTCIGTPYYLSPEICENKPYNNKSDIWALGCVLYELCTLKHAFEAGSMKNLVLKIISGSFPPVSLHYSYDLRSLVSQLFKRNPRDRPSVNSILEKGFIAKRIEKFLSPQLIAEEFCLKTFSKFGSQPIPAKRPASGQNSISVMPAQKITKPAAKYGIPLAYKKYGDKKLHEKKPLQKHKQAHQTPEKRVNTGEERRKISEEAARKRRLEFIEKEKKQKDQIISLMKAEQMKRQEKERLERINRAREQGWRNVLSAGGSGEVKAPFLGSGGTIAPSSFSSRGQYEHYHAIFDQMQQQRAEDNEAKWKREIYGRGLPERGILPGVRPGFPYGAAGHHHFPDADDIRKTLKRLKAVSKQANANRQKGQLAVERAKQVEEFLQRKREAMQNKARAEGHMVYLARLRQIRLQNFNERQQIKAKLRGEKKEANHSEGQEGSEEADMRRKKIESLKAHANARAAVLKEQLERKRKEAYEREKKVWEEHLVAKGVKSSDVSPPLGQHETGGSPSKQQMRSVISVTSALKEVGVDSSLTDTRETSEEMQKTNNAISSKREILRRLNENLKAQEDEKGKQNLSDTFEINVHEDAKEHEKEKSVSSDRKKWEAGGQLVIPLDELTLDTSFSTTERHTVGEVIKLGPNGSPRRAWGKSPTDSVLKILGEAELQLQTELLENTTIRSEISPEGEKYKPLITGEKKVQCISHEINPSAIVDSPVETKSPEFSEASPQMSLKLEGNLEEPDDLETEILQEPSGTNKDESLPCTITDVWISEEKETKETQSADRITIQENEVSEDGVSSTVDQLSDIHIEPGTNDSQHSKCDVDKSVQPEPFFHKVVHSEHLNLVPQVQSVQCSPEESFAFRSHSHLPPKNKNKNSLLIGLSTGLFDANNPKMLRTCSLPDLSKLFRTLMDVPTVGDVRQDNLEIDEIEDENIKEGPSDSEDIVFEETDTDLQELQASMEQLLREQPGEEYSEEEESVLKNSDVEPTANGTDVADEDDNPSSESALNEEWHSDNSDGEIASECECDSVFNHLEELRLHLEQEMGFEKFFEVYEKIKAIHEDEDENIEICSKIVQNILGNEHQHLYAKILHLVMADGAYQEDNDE
Data set [22] concerns the target Mitogen-activated protein kinase 12 (Homo sapiens) (UniProt P53778). Kind of data set: Inhibition of p38-gamma (unknown origin) assessed as residual enzyme activity at 10 uM by Ambit kinase binding assay relative to control.
In data set [23] the target is Ribosomal protein S6 kinase alpha-5 (Homo sapiens) (UniProt O75582). Kind of data set: Inhibition of RPS6KA5 kinase domain 2 (unknown origin) assessed as residual enzyme activity at 10 uM by Ambit kinase binding assay relative to control.
Sequence of Ribosomal protein S6 kinase alpha-5 (Homo sapiens) (O75582 whole entry, looked up, the tested form may be a part): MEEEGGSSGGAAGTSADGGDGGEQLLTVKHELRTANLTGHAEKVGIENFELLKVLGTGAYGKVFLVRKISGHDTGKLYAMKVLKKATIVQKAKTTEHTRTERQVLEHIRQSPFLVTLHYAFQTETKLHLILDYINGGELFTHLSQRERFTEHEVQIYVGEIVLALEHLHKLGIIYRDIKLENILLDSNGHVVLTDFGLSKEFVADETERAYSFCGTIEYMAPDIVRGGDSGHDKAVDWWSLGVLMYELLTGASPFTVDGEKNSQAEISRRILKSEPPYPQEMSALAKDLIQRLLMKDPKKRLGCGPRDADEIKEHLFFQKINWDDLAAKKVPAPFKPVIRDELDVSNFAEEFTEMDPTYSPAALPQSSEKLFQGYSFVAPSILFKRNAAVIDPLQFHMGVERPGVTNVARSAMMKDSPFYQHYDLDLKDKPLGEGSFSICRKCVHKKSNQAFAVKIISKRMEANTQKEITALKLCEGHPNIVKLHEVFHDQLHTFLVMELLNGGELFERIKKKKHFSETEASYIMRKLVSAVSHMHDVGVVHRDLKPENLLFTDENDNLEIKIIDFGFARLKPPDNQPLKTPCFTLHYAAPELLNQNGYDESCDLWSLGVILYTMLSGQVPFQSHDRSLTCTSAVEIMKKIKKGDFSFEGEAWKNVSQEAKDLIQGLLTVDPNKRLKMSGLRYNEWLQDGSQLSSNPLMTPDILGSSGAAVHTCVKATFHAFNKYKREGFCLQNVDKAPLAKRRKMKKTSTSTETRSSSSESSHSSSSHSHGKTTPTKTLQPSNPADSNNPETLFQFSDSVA
In data set [24] the target is Ribosomal protein S6 kinase alpha-6 (Homo sapiens) (UniProt Q9UK32). The experiment in a line: Inhibition of RPS6KA6 kinase domain 2 (unknown origin) assessed as residual enzyme activity at 10 uM by Ambit kinase binding assay relative to control.
Data set [25] addresses SRSF protein kinase 1 (Homo sapiens) (UniProt Q96SB4). Kind of data set: Inhibition of SRPK1 (unknown origin) assessed as residual enzyme activity at 10 uM by Ambit kinase binding assay relative to control.
Data set [26] has as its target TRAF2 and NCK-interacting protein kinase (Homo sapiens) (UniProt Q9UKE5). The experiment in a line: Inhibition of TNIK (unknown origin) assessed as residual enzyme activity at 10 uM by Ambit kinase binding assay relative to control.
Data set [27] has as its target Serine/threonine-protein kinase ULK3 (Homo sapiens) (UniProt Q6PHR2). Kind of data set: Inhibition of ULK3 (unknown origin) assessed as residual enzyme activity at 10 uM by Ambit kinase binding assay relative to control.

The source made the active and inactive calls. The calls are words filed in the database; no cut-off is given here.

What is called Kd is the free concentration of one partner at which half of the binding sites on the other are occupied at equilibrium, for simple one-to-one binding.

Sequence of SRSF protein kinase 1 (Homo sapiens) (Q96SB4 whole entry): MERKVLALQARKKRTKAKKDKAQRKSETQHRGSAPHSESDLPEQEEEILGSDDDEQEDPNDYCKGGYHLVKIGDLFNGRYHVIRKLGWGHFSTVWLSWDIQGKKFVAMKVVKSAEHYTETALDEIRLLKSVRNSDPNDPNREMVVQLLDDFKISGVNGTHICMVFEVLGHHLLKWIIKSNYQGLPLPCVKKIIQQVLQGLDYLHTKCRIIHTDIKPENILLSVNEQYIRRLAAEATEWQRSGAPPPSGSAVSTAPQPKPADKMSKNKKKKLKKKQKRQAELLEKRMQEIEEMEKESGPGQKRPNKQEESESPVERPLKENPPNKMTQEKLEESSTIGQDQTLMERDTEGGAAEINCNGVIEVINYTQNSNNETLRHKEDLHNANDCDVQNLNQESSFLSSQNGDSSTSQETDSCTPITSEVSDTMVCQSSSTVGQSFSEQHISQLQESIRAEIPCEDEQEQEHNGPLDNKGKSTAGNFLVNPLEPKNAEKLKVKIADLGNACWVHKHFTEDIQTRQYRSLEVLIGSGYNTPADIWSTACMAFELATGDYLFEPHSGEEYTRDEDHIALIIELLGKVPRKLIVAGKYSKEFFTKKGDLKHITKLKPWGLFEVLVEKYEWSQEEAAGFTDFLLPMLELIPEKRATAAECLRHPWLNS
Sequence of Aurora kinase B (Homo sapiens) (Q96GD4 whole entry): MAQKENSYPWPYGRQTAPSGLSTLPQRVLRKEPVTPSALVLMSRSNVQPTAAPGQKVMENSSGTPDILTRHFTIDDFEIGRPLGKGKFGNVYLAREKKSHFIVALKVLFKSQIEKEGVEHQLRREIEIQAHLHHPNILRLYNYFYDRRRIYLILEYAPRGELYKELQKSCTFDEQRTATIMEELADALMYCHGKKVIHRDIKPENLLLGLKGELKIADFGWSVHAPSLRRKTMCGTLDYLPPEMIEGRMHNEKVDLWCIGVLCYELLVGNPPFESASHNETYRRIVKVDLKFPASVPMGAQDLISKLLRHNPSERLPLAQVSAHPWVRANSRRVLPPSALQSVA

For the compound `COc1cc(N2CCC(O)CC2)ccc1Nc1cc(Nc2ccccc2S(=O)(=O)C(C)C)c2cc[nH]c2n1`, the outcome in data set [1], in data set [12], in data set [13] and in data set [17] was Active. For the same compound, the Activity is 8.9% in data set [2]; 0.15% in data set [3]; 29% in data set [4]; 12% in data set [5]; “Dose-Dependent Effect” in data set [6]; 1% in data set [7]. The Activity in data set [8] is 46.5; in [9] it was 3.3; in [14], “Toxic”; in data set [15], “Toxic”; in data set [16], “Toxic”. Moreover, in [10], the inhibition entry was “Active”. The result in data set [11] was inactive. Besides, the Kd in data set [18] was 1200 nM.
Turning to `O=C1c2ccccc2-c2n[nH]c3cccc1c23`, the Activity in data set [19] amounted to 15%; in data set [20] it was 3.2%; in [21], 15%; in data set [22] it was 21%; in [23] it was 12%; in data set [24] it was 3%. Further, the figures for the Activity in data set [25], in [26] and in data set [27] were 32%, 18% and 11%, respectively.

The values are drawn from ChEMBL document CHEMBL5705891, “Small-molecule kinase inhibitors provide insight into Mps1 cell cycle function” (Nat Chem Biol, 2010).
